Measured values published in paper PMC4477354 (Diabetes, 2015).
Where two headings read alike, the source gives them in different places.

How the values were obtained:
[1] = tested on: insulin receptor; details: mice, cited from earlier work
[2] = men, plasma glucose comparably clamped; cited from earlier work
[3] = assay type: in vivo, rat; details: rats, 0.5 units/kg s.c.; for CSF insulin at 6, 12 and 24 h / plasma glucose at 6 h and 12 h: Ps < 0.05; for time by which plasma insulin had returned to baseline: sampled 0, 6, 12, 24, 48, 72 h
Summary of the method: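 Overnight-fasted rats, n = 7–8/group, received GLAR or DET 0.5 units/kg s.c. CSF (~150 µL) taken from the cisterna magna under isoflurane at 0, 6, 12, 24, 48 or 72 h, then blood collected after decapitation. Insulin by ELISA with standards from each injected insulin (450 minus 630 nm). Plasma glucose by glucometer in duplicate. Factorial ANOVA.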

[4] = Food intake and body weight after third-ventricular; assay type: in vivo, rat; details: rats, 8 mU I3VT
Summary of the method: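 Rats carried a third-ventricle cannula (2.2 mm posterior to bregma, midline), checked by drinking >5 mL within 30 min after 10 ng angiotensin II. Rats (n = 16) were handled for 4 days with food removed for the last 4 h of light. In randomized crossover 1 week apart, they received 8 mU DET or NPH insulin, or 2 µL saline, 1 h before dark. Food returned at dark; intake and weight taken at 24 and 48 h. Repeated-measures ANOVA, Tukey.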

[5] = assay type: in vivo, mouse; details: mice, 1 unit/kg s.c. daily for 6 weeks, n = 7-9/group, P < 0.05
Summary of the method: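 Mice, n = 7–9/group, were injected s.c. daily for 6 weeks with saline, GLAR or DET (1 unit/kg). CSF from the cisterna magna (isoflurane, 4-h fast) and EDTA plasma were taken 24 h after the last dose. Insulin measured by ELISA on 10 µL CSF or 5 µL plasma, against standards from the injected insulins.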

[6] = Food intake, body weight and body composition; assay type: in vivo, mouse; details: mice, P < 0.05; for body fat compared with the saline-control group: NMR
Summary of the method: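 Mice were first matched by fat mass using NMR while conscious. They then received (n = 12/group) daily s.c. saline, DET or GLAR at 1 unit/kg for 6 weeks. Body weight and food intake recorded weekly; NMR body composition repeated at the end. Repeated-measures ANOVA with Tukey post hoc.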

[7] = overweight humans, intravenous; cited from earlier work
[8] = assay type: in vivo, mouse; details: mice, 1 unit/kg s.c.; for CSF insulin at 6 and 12 h: Ps < 0.05; for time by which plasma insulin had returned to baseline: sampled 0, 6, 12, 24, 48 h
Summary of the method: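 Mice fasted 4 h, n = 7–8/group, given 1 unit/kg s.c. GLAR or DET. CSF (~15 µL, glass capillary) drawn from the cisterna magna under isoflurane at baseline and 6, 12, 24, 48 h, then trunk blood taken into chilled EDTA. Insulin measured by ELISA against standards made from each injected insulin. Blood-contaminated CSF discarded; factorial ANOVA.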

[9] = clinical trials, basal insulin replacement; cited from earlier work
[10] = assay type: in vivo, rat; details: rats, 0.5 units/kg i.p.
Summary of the method: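 Rats, n = 6–8/time point, overnight-fasted, were given 0.5 units/kg i.p. NPH insulin or DET. Cisternal CSF taken under isoflurane at 5, 10, 20, 40, 80, 160 or 320 min, followed by EDTA blood. Insulin by ELISA with standards from each injected insulin. Plasma glucose by glucometer in duplicate. Factorial ANOVA.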

[11] = assay type: in vivo, rat; details: rats
Summary of the method: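 Overnight-fasted rats, n = 8–10/dose, got NPH insulin or DET i.p. at 0, 0.1, 0.3, 1, 3 or 10 units/kg. They were anesthetized with isoflurane at 25 min and cisternal CSF drawn at 30 min, then blood collected. Insulin by ELISA (2 h at 4°C; conjugate 30 min; substrate 40 min). Glucose by glucometer in duplicate. Factorial ANOVA.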

[12] = extended by albumin binding of the attached fatty acid; cited from earlier work
[13] = 1 unit/kg s.c. daily for 6 weeks

## Insulin detemir
[1]; insulin in brain tissue extracts
  uptake into the brain: preferential uptake of DET into the brain
[1]
  phosphorylation of the insulin receptor in hypothalamus: selectively increased phosphorylation of the insulin receptor
[2]
  electroencephalogram activity in the frontal cortex compared with regular insulin: significant change in electroencephalogram activity
  food intake compared with regular insulin: significant reduction of food intake
[3]
  CSF insulin at 48 h: continued to have elevated CSF insulin
  CSF insulin at 6, 12 and 24 h: comparably increased
  plasma glucose at 6 h and 12 h: reduced
  time by which plasma insulin had returned to baseline: ≤ 24 h
[3]; n = 7-8/group, P < 0.05
  plasma insulin at 6 h, DET compared with GLAR: elevated more
[4]; P < 0.05
  body weight after 24 h: significant weight loss
  body weight after 48 h: maintaining this weight loss
[4]; crossover, n = 16
  food intake after 48 h relative to saline: remained significantly reduced
[4]; crossover, n = 16, P < 0.05
  food intake over 24 h relative to saline: ate significantly less food
[5]
  CSF insulin relative to controls 24 h after the final injection: had increased insulin
[6]; [13]
  body fat compared with the saline-control group: significantly lower
  cumulative food intake compared with GLAR or saline groups: significantly lower
[7]
  cerebrocortical activity: increased cerebrocortical activity
[8]
  CSF insulin after 24 and 48 h: elevated CSF insulin levels
  CSF insulin at 6 and 12 h: comparably increased
  time by which plasma insulin had returned to baseline: ≤ 24 h
[8]; n = 7-8/group, P < 0.05
  plasma insulin at 6 h, DET compared with GLAR: elevated to a greater extent
[9]
  weight gain compared with other long-acting formulations: less weight gain
[10]; 5-320 min, P < 0.05
  plasma glucose levels over time: relatively constant level for the duration of the experiment
[10]; Ps < 0.05
  plasma glucose at 80, 160 and 320 min, DET relative to NPH: sustained hypoglycemia
[10]; planned comparison, P < 0.05
  insulin in plasma (160 and 320 min) and CSF (320 min), DET relative to NPH: more prolonged elevation of insulin
[10]; sampled up to 320 min
  time at which CSF insulin reached baseline: > 320 min
  time at which plasma insulin was no longer elevated relative to baseline: > 320 min
[11]; 0-10 units/kg i.p., 30 min postinjection, glucometer
  plasma glucose after 30 min: dose-dependent decrease
[11]; 0-10 units/kg i.p., 30 min postinjection, insulin ELISA, n = 8-10/dose
  plasma insulin after 30 min: increased at all doses
[11]; 0-10 units/kg i.p., CSF sampled 30 min postinjection, insulin ELISA
  CSF insulin after 30 min: elevated after all doses
[11]; i.p., 30 min postinjection
  dose at which apparent saturation of CSF insulin levels occurred: ≤ 3 units/kg
[12]
  plasma half-life: 5 to 7 h

## insulin glargine
[3]
  CSF insulin at 48 h: returned to baseline
  plasma glucose at 24 h: remained lower
  CSF insulin at 6, 12 and 24 h: comparably increased
  plasma glucose at 6 h and 12 h: reduced
  time by which plasma insulin had returned to baseline: ≤ 48 h
[3]; P < 0.05
  plasma insulin at 12 h, DET compared with GLAR: higher plasma insulin
[5]
  plasma insulin relative to controls 24 h after the final injection: continued to have elevated plasma insulin
[6]; [13]
  body fat compared with the saline-control group: higher
[6]; 1 unit/kg s.c. daily
  body weight relative to saline-treated animals by week 6: increased relative to that of saline-treated animals
[8]
  CSF insulin after 24 and 48 h: lower at 24 h and had returned to baseline by 48 h
  CSF insulin at 6 and 12 h: comparably increased
  time by which plasma insulin had returned to baseline: ≤ 48 h
[8]; P < 0.05
  plasma insulin at 12 h, DET compared with GLAR: higher plasma concentrations
